Consider 3 molecules from ChEMBL document CHEMBL4613285 (ACS Med Chem Lett, 2020).

Data set [1] deals with Histone deacetylase 1 (Mus musculus, UniProt O09106). The data set can be described thus: Inhibition of HDAC1 in mouse N2A cells. It counts as cell-based.
Data set [2] can be described thus: Drug concentration in CD-1 mouse brain at 3 mg/kg, iv measured at 8 mins. It counts as ADME, organism-based. Particulars: read-out: Ct. The essentials: (§1)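 Male CD1 mice (n=2) dosed IV at 3 mg/kg; brain and plasma sampled at 8 and 60 min; values reported as mean ± standard error.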
The target of data set [3] is T1, Protein deacetylase HDAC6 (Mus musculus, UniProt Q9Z2V5).
T1 sequence (Q9Z2V5 whole entry): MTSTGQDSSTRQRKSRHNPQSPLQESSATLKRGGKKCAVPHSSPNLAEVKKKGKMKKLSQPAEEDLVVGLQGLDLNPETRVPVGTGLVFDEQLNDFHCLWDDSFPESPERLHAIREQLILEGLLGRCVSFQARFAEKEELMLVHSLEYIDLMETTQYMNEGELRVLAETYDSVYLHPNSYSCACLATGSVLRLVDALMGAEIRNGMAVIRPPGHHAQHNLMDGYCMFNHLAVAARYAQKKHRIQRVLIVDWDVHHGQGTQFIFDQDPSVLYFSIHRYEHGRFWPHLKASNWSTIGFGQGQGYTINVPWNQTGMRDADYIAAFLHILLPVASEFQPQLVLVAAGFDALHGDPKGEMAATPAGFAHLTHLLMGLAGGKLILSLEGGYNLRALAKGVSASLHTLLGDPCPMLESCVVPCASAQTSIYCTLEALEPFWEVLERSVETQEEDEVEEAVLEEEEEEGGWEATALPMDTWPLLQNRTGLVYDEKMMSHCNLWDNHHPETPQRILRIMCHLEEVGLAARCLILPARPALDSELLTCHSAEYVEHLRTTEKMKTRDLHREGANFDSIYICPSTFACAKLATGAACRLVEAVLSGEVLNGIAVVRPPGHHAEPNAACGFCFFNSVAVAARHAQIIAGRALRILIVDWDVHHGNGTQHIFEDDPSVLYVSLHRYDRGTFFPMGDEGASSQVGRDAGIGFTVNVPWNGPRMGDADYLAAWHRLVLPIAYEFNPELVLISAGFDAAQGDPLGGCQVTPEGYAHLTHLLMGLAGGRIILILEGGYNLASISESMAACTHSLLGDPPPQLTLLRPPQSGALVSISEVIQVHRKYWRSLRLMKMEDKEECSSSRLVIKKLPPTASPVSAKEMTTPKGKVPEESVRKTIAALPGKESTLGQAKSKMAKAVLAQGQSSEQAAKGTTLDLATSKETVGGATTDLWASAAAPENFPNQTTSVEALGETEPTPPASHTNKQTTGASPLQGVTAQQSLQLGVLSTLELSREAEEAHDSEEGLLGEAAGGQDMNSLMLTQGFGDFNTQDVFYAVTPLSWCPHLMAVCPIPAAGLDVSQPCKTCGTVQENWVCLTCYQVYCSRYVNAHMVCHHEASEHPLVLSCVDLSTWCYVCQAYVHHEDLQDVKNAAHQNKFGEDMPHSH
As to the kind of experiment: Inhibition of HDAC6 in mouse N2A cells. It counts as cell-based.

Data set [4] is described as follows: Ratio of drug level in brain to plasma in CD-1 mouse at 3 mg/kg, iv measured after 8 mins. The conditions noted are these: brain and plasma, read-out: BPR. It counts as ADME, organism-based. The essentials:
as §1

The species entered for data set [5] is Mus musculus. As to the kind of experiment: Selectivity index, ratio of IC50 for HDAC1 in mouse N2A cells to IC50 for HDAC6 in mouse N2A cells. It counts as cell-based.
Data set [6] has as its target T2, Protein deacetylase HDAC6 (Mus musculus) (UniProt Q9Z2V5).
T2 sequence (whole entry): T1 sequence (Q9Z2V5 whole entry)
The data set can be described thus: In vivo inhibition of HDAC6 in C57BL/6 mouse cortex assessed as increase in alpha tubulin acetylation at 20 mg/kg, ip administered bid with interval of 4 hrs and measured after 1.5 hrs of last dosage by Western blot analysis. It counts as functional, organism-based. The essentials:
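Adult male C57BL/6 mice got two IP injections of 20 mg/kg, 4 h apart, and were killed 1.5 h after the second. Cortical homogenates were Western blotted (n = 3–4 per group) for acetylated α-tubulin/total tubulin densitometric ratio, normalized to vehicle-treated baseline (100%). Mean and standard deviation are reported; significance versus vehicle at p < 0.05 or p < 0.01.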
(In general: Immunoblotting shows a protein as a band on a membrane.)

Data set [7] can be described thus: Drug concentration in CD-1 mouse plasma at 3 mg/kg, iv measured at 8 mins. It counts as ADME, organism-based. The essentials:
as §1

In data set [8] the test system is MDR1. The data set can be described thus: Efflux ratio of permeability in MDCK-MDR1 cells. Particulars: dog. It counts as ADME, cell-based, Canis lupus familiaris.
The target of data set [9] is T1, Protein deacetylase HDAC6. The data set can be described thus: Inhibition of HDAC6 in mouse N2A cells assessed as increase in alpha tubulin acetylation. It counts as cell-based. The essentials: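 N2a cells; α-tubulin acetylation read out; 10-dose EC50 mode, singlet, 3-fold serial dilutions from 100 μM top concentration.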
The nature of data set [10]: Ratio of drug level in brain to plasma in CD-1 mouse at 3 mg/kg, iv measured after 60 mins. Particulars: brain and plasma, read-out: BPR. It counts as ADME, organism-based. The essentials:
as §1

Data set [11] is described as follows: Drug concentration in CD-1 mouse brain at 3 mg/kg, iv measured at 60 mins. It counts as ADME, organism-based. Particulars: read-out: Ct. The essentials:
as §1

A short description of data set [12]: Drug concentration in CD-1 mouse plasma at 3 mg/kg, iv measured at 60 mins. It counts as ADME, organism-based. The essentials:
as §1

The nature of data set [13]: Protein binding in mouse plasma. It counts as ADME, cell-free. Particulars: read-out: PPB (converted).
Data set [14] is described as follows: Metabolic stability in mouse plasma assessed as half life. It counts as ADME, cell-free.
A short description of data set [15]: Protein binding in mouse plasma assessed as unbound fraction measured at initial point. It counts as ADME, cell-free. The essentials:
(§2)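 Unbound plasma level derived from total concentrations predicted for 10 mg/kg IP using IV PK data, corrected by measured mouse plasma protein binding; given at initial point and 1 h.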

The nature of data set [16]: Initial plasma concentration in CD-1 mouse at 3 mg/kg, iv measured at 0 mins. It counts as ADME, organism-based. The essentials: (§3)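 Plasma PK in male CD1 mice (n=3, mean) after 3 mg/kg IV; vehicle 5% DMSO in 10% HP-β-CD in saline, pH adjusted with HCl; C0, C1h and Vss derived from plasma profile.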
The subject of data set [17] is MDR1. The data set can be described thus: Efflux ratio of apparent permeability from basolateral to apical over apical to basolateral side in MDCK-MDR1 cells incubated for 2 hrs by LC-MS/MS analysis. Particulars: dog.
Data set [18] is described as follows: Oral bioavailability in CD-1 mouse at 30 mg/kg. It counts as ADME, organism-based. The conditions noted are these: in vivo.
Data set [19] can be described thus: Free drug concentration in mouse brain at 25 mg/kg measured at 8 mins. It counts as ADME, organism-based. The conditions noted are these: in vivo. The essentials: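 Free brain exposure calculated for 25 mg/kg from brain PK at 8 min and brain homogenate binding.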
Data set [20] in a line: Half life in CD-1 mouse at 3 mg/kg, iv. It counts as ADME, organism-based. Particulars: in vivo.
The nature of data set [21]: Protein binding in mouse brain homogenate. It counts as ADME, tissue-based. The conditions noted are these: read-out: PB (converted).
Data set [22] can be described thus: Metabolic stability in mouse liver microsomes assessed as half life. It counts as ADME, Microsome. (Liver microsomes are a subcellular fraction often used to study metabolism.)
Data set [23] can be described thus: Half life in CD-1 mouse at 30 mg/kg, po. It counts as ADME, organism-based. The conditions noted are these: in vivo.
Data set [24] is described as follows: Protein binding in mouse plasma assessed as unbound fraction measured at 1 hr. It counts as ADME, cell-free. The essentials: as §2
A short description of data set [25]: AUC in CD-1 mouse at 30 mg/kg, po. Particulars: in vivo. It counts as ADME, organism-based.
Data set [26] can be described thus: Initial plasma concentration in CD-1 mouse at 30 mg/kg, po measured at 0 mins. It counts as ADME, organism-based. The conditions noted are these: read-out: C0. The essentials: (§4)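 Plasma PK in male CD1 mice (n=3, mean) after 30 mg/kg oral dosing; formulation 5% DMSO in 10% HP-β-CD in saline, pH adjusted with HCl; C0 and C1h from plasma profile.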
Data set [27] is described as follows: Plasma concentration in CD-1 mouse at 30 mg/kg, po measured at 1 hr. It counts as ADME, organism-based. The essentials: as §4
Data set [28] can be described thus: Ratio of drug level in brain to plasma in C57BL/6 mouse at 3 mg/kg, iv measured after 8 mins by LC-MS/MS analysis. Particulars: brain and plasma.
Data set [29] can be described thus: Plasma concentration in CD-1 mouse at 3 mg/kg, iv measured at 1 hr. It counts as ADME, organism-based. The essentials:
as §3

Data set [30] can be described thus: Volume of distribution at steady state in CD-1 mouse at 3 mg/kg, iv. It counts as ADME, organism-based. The conditions noted are these: in vivo. The essentials: as §3
Data set [31] in a line: Metabolic stability in mouse Hepatocyte assessed as half life. It counts as ADME, cell-based. The conditions noted are these: hepatocytes.
Data set [32] in a line: AUC in CD-1 mouse at 3 mg/kg, iv. It counts as ADME, organism-based. Particulars: in vivo.

pEC50, pIC50: −log10 of the molar value. Calls of active or inactive are those of the source. The calls are words filed in the database; no cut-off is given here.

Sequence of Histone deacetylase 1 (O09106 whole entry): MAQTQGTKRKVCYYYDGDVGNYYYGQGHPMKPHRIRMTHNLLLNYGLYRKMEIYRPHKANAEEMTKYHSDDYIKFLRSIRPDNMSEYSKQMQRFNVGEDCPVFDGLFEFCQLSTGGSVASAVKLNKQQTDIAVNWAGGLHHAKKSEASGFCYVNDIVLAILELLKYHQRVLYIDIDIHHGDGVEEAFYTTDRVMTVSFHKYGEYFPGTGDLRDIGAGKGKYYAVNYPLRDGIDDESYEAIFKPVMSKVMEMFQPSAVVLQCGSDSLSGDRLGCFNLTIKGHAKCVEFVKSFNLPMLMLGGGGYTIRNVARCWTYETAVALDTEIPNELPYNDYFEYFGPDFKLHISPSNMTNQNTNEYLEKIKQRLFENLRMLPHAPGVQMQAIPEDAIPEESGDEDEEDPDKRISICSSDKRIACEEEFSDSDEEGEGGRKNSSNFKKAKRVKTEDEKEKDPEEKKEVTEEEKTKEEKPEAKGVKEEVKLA

For `O=C(NO)c1ccc(CN2CCc3ccc(F)cc32)cc1`, the pIC50 (in general, the IC50 on a negative log10 scale, so that one unit is a factor of ten) in data set [1] is 5.26; in data set [3], 8.01. The concentration at 8 min in [2] was 944 ng/g; in data set [7] it was 152 ng/mL. Also, the Kp at 8 min in [4] turned out to be 6.21. For the same molecule, in data set [5], the Ratio IC50 came out at 571. Also, in data set [6], the result was Active. Besides, in [8], the efflux ratio (commonly the permeability from basolateral to apical divided by that in the opposite direction, in the common usage) was found to be 1.05. In addition, in data set [9], the negative-log EC50 (pEC50) (commonly the EC50 on a negative log10 scale, so that one unit is a factor of ten) was 6.60. Also, the Kp at 1 h in [10] came to 9.5. Also, the concentration at 1 h in data set [11] is 7.6 ng/g; in data set [12], 0.8 ng/mL.

As to `CN1CCc2c(c3ccccc3n2Cc2ccc(C(=O)NO)cc2)C1` [TUBASTATIN A], the figures for the fraction unbound in data set [13] and in data set [21] were 0.34 and 0.094, respectively. The half-life (usually how long it takes for the measured level to halve) in data set [14] is 30 min; in [22], above 60 min; in data set [23] it was 51.6 min; in data set [31], above 60 min. Besides, in [15], the “C0(unbound)” value amounted to 3770 nM. In addition, the C0 at 0 h in [16] came out at 1240 ng/mL. The pIC50 in data set [1] is 5.09; in data set [3], 8.36. Besides, the efflux ratio at 2 h in data set [17] is 9.83. The bioavailability (commonly dose-corrected exposure relative to a reference, in per cent) in data set [18] was determined as 5.9%. The “Drug uptake(free)” value in data set [19] came out at 0.1 µM. Also, the figures for the concentration at 8 min in data set [2] and in [7] were 40.5 ng/g and 274 ng/mL, respectively. This molecule also returned a t1/2 in [20] of 21 min. Besides, the Kp at 8 min in [4] and in [28] was 0.15 throughout. Further, in [8], the efflux ratio stood at 9.83. In addition, the “Cp(f)” value in data set [24] stood at 90 nM. In addition, the AUC (commonly the area under the concentration-time curve, a measure of exposure) in data set [25] was found to be 134 ng·h/mL; in data set [32], 227 ng·h/mL. Also, in data set [9], the pEC50 was 6.84. In data set [26], the concentration at 0 h came out at 135 ng/mL. For the same molecule, the Kp at 1 h in data set [10] came to 0.86. Further, the concentration at 1 h was 41.9 ng/mL in [27], 29.7 ng/mL in data set [29], 17.5 ng/g in [11] and 20.3 ng/mL in [12]. The Vdss (as a rule, a proportionality between amount in the body and measured concentration, not a real space) in data set [30] is 4.14 L/kg.

Turning to `O=C(NO)c1ccc(Cn2cccn2)cc1`, the figures for the pIC50 in data set [1] and in data set [3] were 5.16 and 7.34, respectively. Also, the concentration at 8 min in data set [2] was found to be 354 ng/g; in [7], 345 ng/mL. The Kp at 8 min in [4] is 1.03. Also, the Ratio IC50 in data set [5] turned out to be 150. For the same molecule, the outcome in data set [6] was Active. The efflux ratio in data set [8] was determined as 0.51. For the same molecule, in data set [9], the pEC50 is 6.03. In addition, in data set [10], the Kp at 1 h worked out at 5.08. Also, the concentration at 1 h is 30.5 ng/g in [11] and 6 ng/mL in [12].
